The subject of experiment [1] is Mus musculus. Kind of experiment: Inhibition of 11beta-HSD1 in ICR mouse assessed as inhibition of conversion of [3H]-cortisone to [3H]-cortisol at 10 mg/kg, po administered 4 hrs before [3H]-cortisone challenge. Type of experiment: functional. Summed up: (§1)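 Mouse pharmacodynamic model. Compound given 10 mg/kg PO, then 3H-cortisone by tail vein injection 1, 4 or 16 h after dosing. […] Plasma compound levels were measured after the PD studies.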

Experiment [2] addresses 11-beta-hydroxysteroid dehydrogenase 1 (Homo sapiens, UniProt P28845). Kind of experiment: Inhibition of human 11beta-HSD1 expressed in CHO-K1 cells assessed as conversion of [3H]-cortisone to [3H]-cortisol by scintillation proximity assay. The format is cell-based. Summed up:
(§2)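 Scintillation proximity assay (SPA). IC50 values are the average of two determinations.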
(In general: SPA uses beads or plates that emit light when radiolabelled molecules are held near them.)

For experiment [3], the target named is T1, 11-beta-hydroxysteroid dehydrogenase type 2 (Homo sapiens, UniProt P80365).
T1 sequence (P80365 whole entry): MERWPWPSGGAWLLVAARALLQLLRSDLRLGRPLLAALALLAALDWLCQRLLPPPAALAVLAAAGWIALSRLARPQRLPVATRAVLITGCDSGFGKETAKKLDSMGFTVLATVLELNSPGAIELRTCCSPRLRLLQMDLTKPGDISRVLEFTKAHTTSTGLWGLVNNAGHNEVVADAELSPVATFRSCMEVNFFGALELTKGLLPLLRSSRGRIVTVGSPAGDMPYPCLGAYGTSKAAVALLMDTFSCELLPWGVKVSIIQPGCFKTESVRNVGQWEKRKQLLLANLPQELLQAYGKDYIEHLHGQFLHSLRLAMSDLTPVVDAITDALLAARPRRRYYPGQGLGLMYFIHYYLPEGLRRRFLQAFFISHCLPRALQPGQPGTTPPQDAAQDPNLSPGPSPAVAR
Kind of experiment: Inhibition of human 11beta-HSD2 expressed in CHO-K1 cells assessed as conversion of [3H]-cortisol to [3H]-cortisone by scintillation proximity assay. Type of experiment: cell-based.

Experiment [4] concerns the target T2, 11-beta-hydroxysteroid dehydrogenase type 2 (Mus musculus, UniProt P51661).
T2 sequence (P51661 whole entry): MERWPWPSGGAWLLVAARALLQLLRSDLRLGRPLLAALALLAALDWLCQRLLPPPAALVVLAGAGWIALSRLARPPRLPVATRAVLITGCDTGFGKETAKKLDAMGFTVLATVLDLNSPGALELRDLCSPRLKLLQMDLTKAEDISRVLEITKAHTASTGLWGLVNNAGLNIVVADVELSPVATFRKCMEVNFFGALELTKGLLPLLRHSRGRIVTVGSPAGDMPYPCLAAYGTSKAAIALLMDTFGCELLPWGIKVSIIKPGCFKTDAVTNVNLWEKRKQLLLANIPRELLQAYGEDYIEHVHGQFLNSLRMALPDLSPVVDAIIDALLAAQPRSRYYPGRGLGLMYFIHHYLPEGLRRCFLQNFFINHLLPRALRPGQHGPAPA
Kind of experiment: Inhibition of mouse 11beta-HSD2 expressed in CHO-K1 cells assessed as conversion of [3H]-cortisol to [3H]-cortisone by scintillation proximity assay. Type of experiment: cell-based. Summed up: as §2

Experiment [5] deals with 11-beta-hydroxysteroid dehydrogenase 1 (Mus musculus, UniProt P50172). Kind of experiment: Inhibition of mouse 11beta-HSD1 expressed in CHO-K1 cells assessed as conversion of [3H]-cortisone to [3H]-cortisol by scintillation proximity assay. The format is cell-based.
Chain of 11-beta-hydroxysteroid dehydrogenase 1 (Mus musculus, UniProt P50172) (P50172 whole entry): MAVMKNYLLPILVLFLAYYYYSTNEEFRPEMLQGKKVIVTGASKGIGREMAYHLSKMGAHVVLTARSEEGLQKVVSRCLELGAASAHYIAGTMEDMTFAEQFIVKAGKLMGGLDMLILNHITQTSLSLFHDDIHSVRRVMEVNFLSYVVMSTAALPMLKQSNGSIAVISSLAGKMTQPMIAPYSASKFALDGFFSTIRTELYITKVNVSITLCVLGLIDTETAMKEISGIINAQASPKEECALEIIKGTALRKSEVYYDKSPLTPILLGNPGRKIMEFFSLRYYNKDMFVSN
In experiment [6] the test system is Mus musculus. Kind of experiment: Inhibition of 11beta-HSD1 in ICR mouse assessed as inhibition of conversion of [3H]-cortisone to [3H]-cortisol at 10 mg/kg, po administered 16 hrs before [3H]-cortisone challenge. The format is functional. Summed up: as §1

SMILES strings stand for the structures.

We go through 26 compounds from ChEMBL document CHEMBL1759916, “Bicyclo[2.2.2]octyltriazole inhibitors of 11β-hydoxysteroid dehydrogenase type 1. Pharmacological agents for the treatment of metabolic syndrome” (Bioorg Med Chem Lett, 2011).

Chain of 11-beta-hydroxysteroid dehydrogenase 1 (Homo sapiens, UniProt P28845) (P28845 whole entry): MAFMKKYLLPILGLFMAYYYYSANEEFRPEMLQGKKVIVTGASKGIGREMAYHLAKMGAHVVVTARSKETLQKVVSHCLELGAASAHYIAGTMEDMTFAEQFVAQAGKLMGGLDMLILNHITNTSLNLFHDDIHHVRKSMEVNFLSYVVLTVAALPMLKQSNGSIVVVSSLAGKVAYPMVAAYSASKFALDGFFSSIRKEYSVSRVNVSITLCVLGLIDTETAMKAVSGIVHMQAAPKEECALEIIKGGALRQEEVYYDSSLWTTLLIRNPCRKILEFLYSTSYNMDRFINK

As for `Cn1c(-c2ccccc2C(F)(F)F)nnc1C12CCC(CNS(C)(=O)=O)(CC1)CC2`, the inhibition in vivo (commonly the percentage by which the read-out fell short of the control) at 10 mg/kg with Mus musculus [1] was determined as 73%; with Mus musculus [6], 27%. In addition, the IC50 – broadly, the midpoint of a concentration-inhibition curve – is 30 nM in experiment [2], over 4 µM in experiment [3], over 4 µM in experiment [4] and 4 nM in experiment [5].

As to `CCS(=O)(=O)CCCCC12CCC(c3nnc(-c4ccccc4C(F)(F)F)n3C)(CC1)CC2`, the figures for the inhibition in vivo at 10 mg/kg in the experiment on Mus musculus [1] and with Mus musculus [6] were 90% and 58%, respectively. Besides, the IC50 is 1.6 nM in experiment [2], over 4 µM in experiment [3], over 4 µM in experiment [4] and 1.8 nM in experiment [5].

For `CCCS(=O)(=O)CCC12CCC(c3nnc(-c4ccccc4C(F)(F)F)n3C)(CC1)CC2`, the inhibition in vivo at 10 mg/kg stood at 89% with Mus musculus [1] and 47% in the experiment on Mus musculus [6]. The IC50 in experiment [2] was 5.1 nM; in experiment [3], over 4 µM; in experiment [4] it was over 4 µM; in experiment [5], 6.7 nM.

Turning to `Cn1c(-c2ccccc2C(F)(F)F)nnc1C12CCC(COc3ccc(S(C)(=O)=O)cc3)(CC1)CC2`, the inhibition in vivo at 10 mg/kg in the experiment on Mus musculus [1] came out at 79%; in the experiment on Mus musculus [6] it was 28%. The half-inhibitory concentration (IC50) was 1 nM in experiment [2], over 4 µM in experiment [3], over 4 µM in experiment [4] and 2 nM in experiment [5].

Consider `CCCS(=O)(=O)NCC12CCC(c3nnc(-c4ccccc4C(F)(F)F)n3C)(CC1)CC2`, for which the inhibition in vivo at 10 mg/kg with Mus musculus [1] stood at 93%; with Mus musculus [6], 7%. Further, the half-maximal inhibitory concentration (IC50) was 8.1 nM in experiment [2], over 4 µM in experiment [3], over 4 µM in experiment [4] and 1 nM in experiment [5].

`CCS(=O)(=O)CCC12CCC(c3nnc(-c4ccc(Cl)cc4)n3C)(CC1)CC2`: the concentration for half-maximal inhibition (IC50) in experiment [2] was 2800 nM; in experiment [3], over 4 µM; in experiment [4], over 4 µM; in experiment [5], over 4000 nM.

`CC(C)S(=O)(=O)CCC12CCC(c3nnc(-c4ccccc4C(F)(F)F)n3C)(CC1)CC2`: the inhibition in vivo at 10 mg/kg came out at 88% in the experiment with Mus musculus [1] and 59% in the experiment with Mus musculus [6]. Also, the 50% inhibitory concentration (IC50) is 4.1 nM in experiment [2], over 4 µM in experiment [3], over 4 µM in experiment [4] and 3.6 nM in experiment [5].

In the case of `CCSCCC12CCC(c3nnc(-c4ccccc4C(F)(F)F)n3C)(CC1)CC2`, the inhibition in vivo at 10 mg/kg in the experiment on Mus musculus [1] turned out to be 79%; in the experiment with Mus musculus [6] it was 72%. Moreover, the half-maximal inhibitory concentration (IC50) in experiment [2] was 3.3 nM; in experiment [3], over 4 µM; in experiment [4], over 4 µM; in experiment [5], 3.9 nM.

Take `CCS(=O)(=O)CCC12CCC(c3nnc(-c4ccccc4Cl)n3C)(CC1)CC2`: the inhibition in vivo at 10 mg/kg in the experiment with Mus musculus [1] came out at 87%; in the experiment with Mus musculus [6], 74%. Besides, the IC50 in experiment [2] is 7.5 nM; in experiment [3], over 4 µM; in experiment [4], over 4 µM.

For `CCS(=O)(=O)NCC12CCC(c3nnc(-c4ccccc4C(F)(F)F)n3C)(CC1)CC2`, the inhibition in vivo at 10 mg/kg was found to be 95% in the experiment on Mus musculus [1] and 50% in the experiment with Mus musculus [6]. The IC50 in experiment [2] was 20 nM; in experiment [3], over 4 µM; in experiment [4], over 4 µM; in experiment [5], 2.9 nM.

Consider `CCS(=O)(=O)CC12CCC(c3nnc(-c4ccccc4C(F)(F)F)n3C)(CC1)CC2`, for which the values for the inhibition in vivo at 10 mg/kg in the experiment with Mus musculus [1] and in the experiment on Mus musculus [6] were 94% and 80%, respectively. For the same compound, the IC50 in experiment [5] was 4 nM.

Take `CC[S+]([O-])CCC12CCC(c3nnc(-c4ccccc4C(F)(F)F)n3C)(CC1)CC2` (stereo unspecified): the inhibition in vivo at 10 mg/kg with Mus musculus [1] stood at 90%; with Mus musculus [6], 72%. Also, the half-inhibitory concentration (IC50) in experiment [2] was 4.1 nM; in experiment [3] it was over 4 µM; in experiment [4], over 4 µM; in experiment [5], 10 nM.

As for `CCS(=O)(=O)CCC12CCC(c3nnc(-c4ccc(O)cc4Cl)n3C)(CC1)CC2`, the inhibition in vivo at 10 mg/kg in the experiment on Mus musculus [1] came to 26%; in the experiment with Mus musculus [6], 14%. In addition, the IC50 in experiment [2] was 2.8 nM; in experiment [3] it was over 4 µM; in experiment [4], over 4 µM; in experiment [5], 3 nM.

As for `CCS(=O)(=O)CCC12CCC(c3nnc(-c4ccccc4Br)n3C)(CC1)CC2`, the inhibition in vivo at 10 mg/kg with Mus musculus [1] was determined as 86%; in the experiment with Mus musculus [6], 65%. In addition, the concentration for half-maximal inhibition (IC50) was 10 nM in experiment [2], over 4 µM in experiment [3] and over 4 µM in experiment [4].

Take `CCS(=O)(=O)CCC12CCC(c3nnc(-c4ccccc4C)n3C)(CC1)CC2`: the inhibition in vivo at 10 mg/kg turned out to be 86% in the experiment on Mus musculus [1] and 30% with Mus musculus [6]. Further, the IC50 in experiment [3] and in experiment [4] was over 4 µM in each case.

For the compound `Cn1c(-c2ccccc2C(F)(F)F)nnc1C12CCC(CCS(C)(=O)=O)(CC1)CC2`, the figures for the inhibition in vivo at 10 mg/kg in the experiment on Mus musculus [1] and in the experiment with Mus musculus [6] were 96% and 63%, respectively. The concentration for half-maximal inhibition (IC50) was 11 nM in experiment [2], over 4 µM in experiment [3], over 4 µM in experiment [4] and 4.1 nM in experiment [5].

As for `CCS(=O)(=O)CCC12CCC(c3nnc(-c4cccc(Cl)c4)n3C)(CC1)CC2`, the half-maximal inhibitory concentration (IC50) in experiment [2] is 900 nM; in experiment [3], over 4 µM; in experiment [4], over 4 µM; in experiment [5], 1100 nM.

`CCOCC12CCC(c3nnc(-c4ccccc4C(F)(F)F)n3C)(CC1)CC2`: the inhibition in vivo at 10 mg/kg with Mus musculus [1] stood at 44%; with Mus musculus [6] it was 3%. Besides, the concentration for half-maximal inhibition (IC50) in experiment [2] was 4 nM; in experiment [3], over 4 µM; in experiment [4] it was over 4 µM; in experiment [5], 2 nM.

Turning to `CCS(=O)(=O)CCCC12CCC(c3nnc(-c4ccccc4C(F)(F)F)n3C)(CC1)CC2` [MK-0736], the inhibition in vivo at 10 mg/kg with Mus musculus [1] was found to be 92%; in the experiment on Mus musculus [6] it was 63%. In addition, the IC50 in experiment [2] was 3.2 nM; in experiment [3] it was over 4 µM; in experiment [4], over 4 µM; in experiment [5] it was 2.4 nM.

On to `CC(F)CCCC12CCC(c3nnc(-c4ccccc4C(F)(F)F)n3C)(CC1)CC2` (stereo unspecified), for which the figures for the inhibition in vivo at 10 mg/kg in the experiment on Mus musculus [1] and in the experiment on Mus musculus [6] were 96% and 51%, respectively. Besides, the IC50 was under 1 nM in experiment [2], 1.3 µM in experiment [3], over 4 µM in experiment [4] and under 1 nM in experiment [5].

For `COCCCCC12CCC(c3nnc(-c4ccccc4C(F)(F)F)n3C)(CC1)CC2`, the values for the inhibition in vivo at 10 mg/kg with Mus musculus [1] and in the experiment with Mus musculus [6] were 76% and 1%, respectively. The IC50 in experiment [2] was 2 nM; in experiment [3], 4 µM; in experiment [4], over 4 µM; in experiment [5], 2 nM.

`Cn1c(-c2ccccc2C(F)(F)F)nnc1C12CCC(CCS(=O)(=O)CC(F)(F)F)(CC1)CC2`: the results for the inhibition in vivo at 10 mg/kg with Mus musculus [1] and with Mus musculus [6] were 74% and 67%, respectively. Moreover, the IC50 in experiment [2] was 3.7 nM; in experiment [3], 1.6 µM; in experiment [4], over 4 µM; in experiment [5] it was 1.5 nM.

On to `Cn1c(-c2ccccc2C(F)(F)F)nnc1C12CCC(CCS(=O)(=O)c3ccc(F)cc3)(CC1)CC2`, for which the figures for the inhibition in vivo at 10 mg/kg with Mus musculus [1] and with Mus musculus [6] were 63% and 2%, respectively. The IC50 is 5.5 nM in experiment [2], over 4 µM in experiment [3], over 4 µM in experiment [4] and 1.8 nM in experiment [5].

Take `Cn1c(-c2ccccc2C(F)(F)F)nnc1C12CCC(CCS(=O)(=O)C(C)(C)C)(CC1)CC2`: the inhibition in vivo at 10 mg/kg amounted to 65% in the experiment on Mus musculus [1] and 10% with Mus musculus [6]. Besides, the IC50 in experiment [2] is 5.4 nM; in experiment [3], over 4 µM; in experiment [4], over 4 µM; in experiment [5], 6.3 nM.

Take `Cn1c(-c2ccccc2C(F)(F)F)nnc1C12CCC(CCS(=O)(=O)c3ccccc3)(CC1)CC2`: the figures for the inhibition in vivo at 10 mg/kg in the experiment with Mus musculus [1] and in the experiment on Mus musculus [6] were 69% and 6%, respectively. For the same compound, the IC50 in experiment [2] was 4.4 nM; in experiment [3], over 4 µM; in experiment [4], over 4 µM; in experiment [5] it was 1.6 nM.

As for `CCS(=O)(=O)CCC12CCC(c3nnc(-c4ccccc4F)n3C)(CC1)CC2`, the IC50 in experiment [3] and in experiment [4] was over 4 µM each time.
